Assay results: ChEMBL document CHEMBL3102734, “Inhibition of LOX by flavonoids: a structure-activity relationship study” (Eur J Med Chem, 2014)
Activity calls are given as the source filed them. No cut-off for these calls is given here.

Tests used:
[1] = target: T1, Polyunsaturated fatty acid 5-lipoxygenase (Homo sapiens) (UniProt P09917); assay: Inhibition of 5-LOX-mediated LTB4 production in human neutrophils using arachidonic acid as substrate at 0.15 to 40 uM preincubated for 10 mins followed by substrate addition measured after 8 mins by enzyme immunoassay relative to control
T1 sequence (whole entry): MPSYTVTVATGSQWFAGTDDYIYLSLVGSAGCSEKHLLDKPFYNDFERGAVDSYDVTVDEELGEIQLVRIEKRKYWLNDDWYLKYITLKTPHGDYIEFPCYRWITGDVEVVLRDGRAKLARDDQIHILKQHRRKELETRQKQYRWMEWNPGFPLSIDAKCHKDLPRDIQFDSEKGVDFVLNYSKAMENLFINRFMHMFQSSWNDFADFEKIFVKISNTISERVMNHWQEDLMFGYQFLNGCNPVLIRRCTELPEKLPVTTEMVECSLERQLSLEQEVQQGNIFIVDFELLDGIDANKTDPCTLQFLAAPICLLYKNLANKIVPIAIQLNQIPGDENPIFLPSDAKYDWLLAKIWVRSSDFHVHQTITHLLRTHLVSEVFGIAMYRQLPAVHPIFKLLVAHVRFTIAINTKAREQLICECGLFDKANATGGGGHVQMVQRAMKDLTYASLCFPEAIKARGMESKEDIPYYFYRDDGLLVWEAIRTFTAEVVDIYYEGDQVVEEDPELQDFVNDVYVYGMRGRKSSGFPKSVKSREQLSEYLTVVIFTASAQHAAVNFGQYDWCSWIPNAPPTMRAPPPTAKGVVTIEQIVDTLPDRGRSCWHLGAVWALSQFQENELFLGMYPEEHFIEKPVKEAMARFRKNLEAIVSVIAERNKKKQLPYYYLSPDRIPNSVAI
Procedure, shortened: (§1)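 Isolated human neutrophils held in HBSS on ice; viability checked by trypan blue. Cells at 3.5×10^6 cells/mL equilibrated 10 min at 37 °C. Flavonoids (0.15–40 μM) pre-incubated 10 min, then A23187 (5 μM) plus arachidonic acid (10 μg/mL) added for 8 min. Stopped with cold methanol and centrifuged 13,000 g, 1 min, 4 °C. LTB4 measured by EIA and expressed as % inhibition of control. NDGA (1 μM) positive control. At least three experiments.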

[2] = target: T2, Seed linoleate 13S-lipoxygenase-1 (Glycine max, UniProt P08170); assay: Mixed noncompetitive type inhibition of soybean LOX-1 using linoleic acid as substrate preincubated for 5 mins followed by substrate addition by Lineweaver-Burk plot analysis
T2 sequence (P08170 whole entry): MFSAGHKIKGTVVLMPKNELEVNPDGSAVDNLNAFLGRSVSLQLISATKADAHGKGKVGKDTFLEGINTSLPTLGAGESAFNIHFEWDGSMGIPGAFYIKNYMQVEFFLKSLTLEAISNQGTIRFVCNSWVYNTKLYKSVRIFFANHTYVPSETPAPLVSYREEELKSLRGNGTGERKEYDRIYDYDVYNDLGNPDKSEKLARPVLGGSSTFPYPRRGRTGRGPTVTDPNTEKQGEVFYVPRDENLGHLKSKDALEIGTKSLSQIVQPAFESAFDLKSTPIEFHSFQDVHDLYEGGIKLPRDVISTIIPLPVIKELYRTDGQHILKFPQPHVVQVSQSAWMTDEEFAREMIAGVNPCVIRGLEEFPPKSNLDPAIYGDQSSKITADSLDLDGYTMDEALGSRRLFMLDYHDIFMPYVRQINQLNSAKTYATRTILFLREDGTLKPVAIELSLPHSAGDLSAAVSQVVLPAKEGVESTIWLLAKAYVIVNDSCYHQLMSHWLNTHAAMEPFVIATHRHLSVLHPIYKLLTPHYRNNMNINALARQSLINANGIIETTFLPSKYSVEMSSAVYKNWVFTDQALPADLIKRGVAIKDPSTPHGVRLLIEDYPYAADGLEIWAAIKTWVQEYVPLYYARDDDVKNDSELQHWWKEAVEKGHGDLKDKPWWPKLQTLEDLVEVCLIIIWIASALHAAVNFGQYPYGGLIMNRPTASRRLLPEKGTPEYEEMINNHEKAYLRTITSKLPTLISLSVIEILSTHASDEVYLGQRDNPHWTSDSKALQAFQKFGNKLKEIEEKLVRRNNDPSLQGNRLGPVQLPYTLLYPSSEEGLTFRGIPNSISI
Procedure, shortened: (§2)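 Soybean LOX-1 (supplied lyophilized) kinetic assay. Enzyme pre-incubated with inhibitor 5 min, then linoleic acid added. Conversion to the cis,trans-hydroperoxide followed at 234 nm at 30 °C with continuous soft shaking. Readings every 30 s for 10 min; rate taken as the 0–3 min slope. Three inhibitor concentrations tested against three substrate concentrations. Inhibition type assigned by nonlinear Michaelis–Menten fitting and Lineweaver–Burk plots. At least four experiments, each in triplicate.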

[3] = target: T3, Seed linoleate 13S-lipoxygenase-1 (Glycine max) (UniProt P08170); assay: Binding affinity to soybean LOX-1 at 1248 uM by STD-[1H] NMR spectroscopic analysis
T3 sequence (whole entry): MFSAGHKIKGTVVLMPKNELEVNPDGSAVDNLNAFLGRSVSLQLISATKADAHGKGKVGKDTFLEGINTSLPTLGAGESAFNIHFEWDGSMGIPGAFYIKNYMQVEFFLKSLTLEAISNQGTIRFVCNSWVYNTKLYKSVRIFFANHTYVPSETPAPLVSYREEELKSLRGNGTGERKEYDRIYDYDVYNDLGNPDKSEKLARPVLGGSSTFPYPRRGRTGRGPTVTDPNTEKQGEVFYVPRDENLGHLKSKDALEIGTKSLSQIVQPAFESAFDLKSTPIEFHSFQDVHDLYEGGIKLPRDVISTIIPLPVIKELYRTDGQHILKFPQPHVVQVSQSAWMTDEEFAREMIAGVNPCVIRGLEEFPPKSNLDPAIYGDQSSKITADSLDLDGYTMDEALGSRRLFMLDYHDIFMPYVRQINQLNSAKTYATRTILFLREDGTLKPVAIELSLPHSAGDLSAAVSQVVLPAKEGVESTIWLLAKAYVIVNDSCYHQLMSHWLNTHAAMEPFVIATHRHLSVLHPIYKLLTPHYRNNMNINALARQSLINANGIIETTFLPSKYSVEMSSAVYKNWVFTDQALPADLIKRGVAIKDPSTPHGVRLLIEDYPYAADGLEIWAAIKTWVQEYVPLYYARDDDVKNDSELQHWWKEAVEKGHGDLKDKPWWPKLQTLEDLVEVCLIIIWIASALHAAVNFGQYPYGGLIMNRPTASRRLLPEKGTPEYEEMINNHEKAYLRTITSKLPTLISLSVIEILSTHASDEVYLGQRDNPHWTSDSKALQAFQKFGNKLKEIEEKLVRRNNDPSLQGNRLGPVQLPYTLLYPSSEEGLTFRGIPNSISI
Procedure, shortened: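 STD-1H NMR at 37 °C, 600 MHz, cryoprobe. Lyophilized soybean LOX-1 in Tris buffer (20 mM Tris, 7 mM (NH4)2SO4, 3.5 mM MgCl2, 0.3 mM DTT in D2O, pH 9.0). Ligand added from a 16.6 mM DMSO-d6 stock. Final concentrations: LOX 4 μM, ligand 1248 μM, ratio 300:1. On-resonance saturation at 1.0 ppm; off-resonance reference at 20000 Hz.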

[4] = target: T1, Polyunsaturated fatty acid 5-lipoxygenase (Homo sapiens); assay: Inhibition of 5-LOX-mediated LTB4 production in human neutrophils using arachidonic acid as substrate at 40 uM preincubated for 10 mins followed by substrate addition measured after 8 mins by enzyme immunoassay relative to control; procedure, shortened: as §1
[5] = target: T2, Seed linoleate 13S-lipoxygenase-1; assay: Uncompetitive inhibition of soybean LOX-1 using linoleic acid as substrate preincubated for 5 mins followed by substrate addition by Lineweaver-Burk plot analysis
Procedure, shortened: as §2, with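 “added.” for “added. Conversion to the cis,trans-hydroperoxide followed at 234 nm at 30 °C with continuous soft shaking.”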

Compound: O=c1cc(-c2ccccc2)oc2cccc(O)c12
- inhibition [1]: inactive

Compound: O=c1cc(-c2ccccc2)oc2cc(O)cc(O)c12 [CHRYSIN]
- Ki [2]: 19.4 µM
- Activity [3]: Active
- inhibition [4]: < 50%

Compound: O=c1cc(-c2cccc(O)c2)oc2cc(O)cc(O)c12
- Activity [3]: Active
- Ki [5]: 95.4 µM
- inhibition [4]: 52%

Compound: O=C1CC(c2ccc(O)c(O)c2)Oc2cc(O)cc(O)c21 (racemic)
- inhibition [4]: 53.4%

Compound: O=c1cc(-c2cccc(O)c2)oc2ccccc12
- inhibition [4]: < 50%

Compound: O=c1cc(-c2cccc(O)c2)oc2cccc(O)c12
- inhibition [4]: < 50%
